Data reported in article PMC12578630 (Nature Microbiology, 2025).
Values after ≈ are worked out from the molar mass of the structure shown. Where two headings read alike, the source gives them in different places.

Legend:
MRSA QLH-2022-718 = assay: Bacterial resistance development, serial passage; type: cell-based, Staphylococcus aureus; details: for MIC: Staphylococcus aureus, MRSA
[1] = Histologic changes in the kidney and colon; type: in vivo, mouse; details: H&E, infected and treated mice
Summary of the method: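 Tissue fixed in 4% paraformaldehyde for at least 24 h, dehydrated through graded ethanol, cleared in xylene, paraffin-embedded. Sections cut at 4 μm, dried at 60 °C, dewaxed and rehydrated. Stained with haematoxylin (3–5 min), differentiated and blued, counterstained with eosin (15 s), then dehydrated, cleared and mounted in neutral balsam. Imaged by light microscopy.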

CRAB QLH-2022-637 = assay: Bacterial resistance development, serial passage; type: cell-based, Acinetobacter baumannii; details: serial passage at 0.5-fold MIC

## CN[C@H](CC(C)C)C(=O)N[C@H]1C(=O)N[C@@H](CC(N)=O)C(=O)N[C@H]2C(=O)N[C@H]3C(=O)N[C@H](C(=O)N[C@H](C(=O)O)c4cc(O)cc(O)c4-c4cc3ccc4O)[C@H](O)c3ccc(c(Cl)c3)Oc3cc2cc(c3O[C@@H]2O[C@H](CO)[C@@H](O)[C@H](O)[C@H]2O[C@H]2C[C@](C)(N)[C@H](O)[C@H](C)O2)Oc2ccc(cc2Cl)[C@H]1O [vancomycin]
MRSA QLH-2022-718; read-out: MIC after 18 passages
  MIC: ≥ 64 µg/mL
MRSA QLH-2022-718; read-out: MIC at the first passage
  MIC: 0.5 µg/mL (≈ 0.345 µM)
MRSA QLH-2022-718; serial passage at 0.5-fold MIC
  fold increase in MIC after 18 passages: ≥ 128 fold
[1]
  kidney tissue histology, in words: histopathological changes: cytoplasmic rarefaction and pale staining

## polymyxin B
CRAB QLH-2022-637
  fold increase in MIC after 20 passages: 32 fold
[1]
  kidney tissue histology, in words: A small amount of venous stasis
